pIC50: −log10 of the molar value.
System: not listed separately
Assay: Permeability across human Caco2 cells
Type: ADME, cell-based
Settings: Caco-2, read-out: permeability
Method in brief: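 Permeation is measured across a Caco2 cell monolayer and reported in 10⁻⁷ cm·s⁻¹.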

Papp	SMILES
8.2 ×10⁻⁶ cm/s	CCCC(=O)c1cnn(-c2ccc(NC(=O)c3cn(CC(=O)N4CCN(CCF)CC4)c4ccc(C)cc34)cc2)c1C
1.7 ×10⁻⁶ cm/s	CCCC(=O)c1cnn(-c2ccc(NC(=O)c3cn(CC(=O)N4CCN(Cc5ccc(F)cc5)CC4)c4ccc(C)cc34)cc2)c1C

System: not listed separately
Assay: Metabolic stability in human liver microsomes assessed as compound metabolism after 20 mins incubation in presence of 1 mM NADPH
Type: ADME
Settings: liver microsomes, read-out: Drug metabolism
Method in brief: (§1)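 Hepatic microsomal fractions are incubated with compound for 20 min with 1 mM NADPH. Result is reported as % metabolized, i.e. 100 minus % unchanged compound.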

metabolised at 20 min	SMILES
5%	CCCC(=O)c1cnn(-c2ccc(NC(=O)c3cn(CC(=O)O)c4ccc(C)cc34)cc2)c1C
62%	CCCC(=O)c1cnn(-c2ccc(NC(=O)c3cn(CC(=O)N4CCN(CCF)CC4)c4ccc(C)cc34)cc2)c1C
61%	CCCC(=O)c1cnn(-c2ccc(NC(=O)c3cn(CC(=O)N4C[C@@H]5C[C@@H](O)CN5C[C@@H]4C)c4ccc(C)cc34)cc2)c1C
40%	CC(=O)c1cnn(-c2ccc(NC(=O)c3cn(CC(=O)N4CCN(C)CC4)c4ccc(Cl)cc34)cc2)c1C
63%	CCCC(=O)c1cnn(-c2ccc(NC(=O)c3cn(CC(=O)N4CCN(Cc5ccc(F)cc5)CC4)c4ccc(C)cc34)cc2)c1C
6%	Cc1c(C(=O)CCC(F)(F)F)cnn1-c1ccc(NC(=O)c2cn(CC(=O)N3CCN(C)CC3)c3ccc(Cl)cc23)cc1
4%	CCCC(=O)c1cnn(-c2ccc(NC(=O)c3cn(CC(=O)O)c4cc(C)c(C)cc34)cc2)c1C
68%	CCCC(=O)c1cnn(-c2ccc(NC(=O)c3cn(CC(=O)N4CCN(C)CC4)c4ccc(OC)cc34)cc2)c1C

SMILES	metabolised at 20 min
CCC(=O)c1cnn(-c2ccc(NC(=O)c3cn(CC(=O)N4CCN(C)CC4)c4ccc(Cl)cc34)cc2)c1C	32%

System: not listed separately
Assay: Metabolic stability in rat liver microsomes assessed as compound metabolism after 20 mins incubation in presence of 1 mM NADPH
Type: ADME
Settings: liver microsomes, read-out: Drug metabolism
Method in brief: as §1

metabolised at 20 min	SMILES
1%	CCCC(=O)c1cnn(-c2ccc(NC(=O)c3cn(CC(=O)O)c4ccc(C)cc34)cc2)c1C
36%	CCCC(=O)c1cnn(-c2ccc(NC(=O)c3cn(CC(=O)N4CCN(CCF)CC4)c4ccc(C)cc34)cc2)c1C
25%	CCCC(=O)c1cnn(-c2ccc(NC(=O)c3cn(CC(=O)N4C[C@@H]5C[C@@H](O)CN5C[C@@H]4C)c4ccc(C)cc34)cc2)c1C
47%	CC(=O)c1cnn(-c2ccc(NC(=O)c3cn(CC(=O)N4CCN(C)CC4)c4ccc(Cl)cc34)cc2)c1C
27%	CCCC(=O)c1cnn(-c2ccc(NC(=O)c3cn(CC(=O)N4CCN(Cc5ccc(F)cc5)CC4)c4ccc(C)cc34)cc2)c1C
3%	Cc1c(C(=O)CCC(F)(F)F)cnn1-c1ccc(NC(=O)c2cn(CC(=O)N3CCN(C)CC3)c3ccc(Cl)cc23)cc1
2%	CCCC(=O)c1cnn(-c2ccc(NC(=O)c3cn(CC(=O)O)c4cc(C)c(C)cc34)cc2)c1C
63%	CCCC(=O)c1cnn(-c2ccc(NC(=O)c3cn(CC(=O)N4CCN(C)CC4)c4ccc(OC)cc34)cc2)c1C

SMILES	metabolised at 20 min
CCC(=O)c1cnn(-c2ccc(NC(=O)c3cn(CC(=O)N4CCN(C)CC4)c4ccc(Cl)cc34)cc2)c1C	25%

Molecular target: P2Y purinoceptor 12 (Homo sapiens, UniProt Q9H244)
Sequence (Q9H244 whole entry): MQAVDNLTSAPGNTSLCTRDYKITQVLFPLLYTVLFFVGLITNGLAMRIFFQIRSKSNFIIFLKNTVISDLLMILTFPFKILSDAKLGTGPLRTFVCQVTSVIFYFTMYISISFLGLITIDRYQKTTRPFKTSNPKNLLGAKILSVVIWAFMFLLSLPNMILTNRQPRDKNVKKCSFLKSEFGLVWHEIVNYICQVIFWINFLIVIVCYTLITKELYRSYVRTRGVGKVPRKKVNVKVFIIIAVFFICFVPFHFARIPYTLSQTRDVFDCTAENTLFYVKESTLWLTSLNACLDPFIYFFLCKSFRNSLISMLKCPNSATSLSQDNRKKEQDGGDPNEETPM
Assay: Displacement of [33P]2MeS-ADP from P2Y12 receptor (unknown origin) transfected in CHO cells after 30 mins by scintillation counting analysis
Type: cell-based
Settings: not given
Method in brief: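 P2Y12-expressing CHO cells (35 × 10³/sample) in PBS with 1 mM EDTA and 0.2% BSA are exposed to compound for 30 min. [³³P]2-MeS-ADP (0.16 nM) is then added for 15 min at 20 °C, in triplicate. Filtration separates free from bound ligand, followed by scintillation counting. Nonspecific binding uses 1 mM unlabeled ADP. IC50 comes from a four-parameter logistic fit with asymptotes fixed at 0 and 100. n = 2.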

pIC50	SMILES
6.58	CCCC(=O)c1cnn(-c2ccc(NC(=O)c3cn(CC(=O)N4CCN(C)CC4)c4ccc(Cl)cc34)c(C(N)=O)c2)c1C
6.95	CCCC(=O)c1cnn(-c2ccc(NC(=O)c3cn(CC(=O)N4CCCCC4CN)c4ccc(C)cc34)cc2)c1C (configuration not stated)
7.18	CCCC(=O)c1cnn(-c2ccc(NC(=O)c3cn(CC(=O)N4CCN(CC)CC4)c4ccc(C)cc34)cc2)c1C
6.92	CCCCN1CCN(C(=O)Cn2cc(C(=O)Nc3ccc(-n4ncc(C(=O)CCC)c4C)cc3)c3cc(C)ccc32)CC1
6.99	CCCC(=O)c1cnn(-c2ccc(NC(=O)c3cn(CC(=O)N4CC(C)NC(C)C4)c4ccc(C)cc34)cc2)c1C (configuration not stated)
7.15	CCCC(=O)c1cnn(-c2ccc(NC(=O)c3cn(CC(=O)N4C[C@@H]5C[C@H]4CN5C)c4ccc(C)cc34)cc2)c1C
6.94	CCCC(=O)c1cnn(-c2ccc(NC(=O)c3cn(CC(=O)N4CCC(NC)CC4)c4ccc(C)cc34)cc2)c1C
6.97	CCCC(=O)c1cnn(-c2ccc(NC(=O)c3cn(CC(=O)N4CC5CNCC5C4)c4ccc(C)cc34)cc2)c1C (configuration not stated)
7.00	CCCC(=O)c1cnn(-c2ccc(NC(=O)c3cn(CC(=O)N4CCN(C)CC4)c4cc(Cl)c(Cl)cc34)cc2)c1C
7.02	CCCC(=O)c1cnn(-c2ccc(NC(=O)c3cn(CC(=O)N4CCCN(C)CC4)c4ccc(C)cc34)cc2)c1C
6.93	CCCC(=O)c1cnn(-c2ccc(NC(=O)c3cn(CC(=O)N4CCN(C)CC4)c4cc(Br)c(C)cc34)cc2)c1C
6.93	CCCC(=O)c1cnn(-c2ccc(NC(=O)c3cn(CC(=O)N4CC5CCNC5C4)c4ccc(C)cc34)cc2)c1C (configuration not stated)
6.91	CCCC(=O)c1cnn(-c2ccc(NC(=O)c3cn(CC(=O)N(C)CCN4CCCC4)c4ccc(C)cc34)cc2)c1C
9.05	CCCC(=O)c1cnn(-c2ccc(NC(=O)c3cn(CC(=O)O)c4ccc(C)cc34)cc2)c1C
7.04	CCCC(=O)c1cnn(-c2ccc(NC(=O)c3cn(CC(=O)NCCN(C)C)c4ccc(C)cc34)cc2)c1C
5.81	CCOC(=O)c1c(C)nn(-c2ccc(C(=O)NCc3ccccc3OC)cc2)c1C
7.14	CCCC(=O)c1cnn(-c2ccc(NC(=O)c3cn(CC(=O)N4CCCC(N(C)C)C4)c4ccc(C)cc34)cc2)c1C (configuration not stated)
7.19	CCCC(=O)c1cnn(-c2ccc(NC(=O)c3cn(CC(=O)N4CCCC(NC)C4)c4ccc(C)cc34)cc2)c1C (configuration not stated)
7.21	CCCC(=O)c1cnn(-c2ccc(NC(=O)c3cn(CC(=O)N[C@H]4CCNC4)c4ccc(C)cc34)cc2)c1C
7.07	CCCC(=O)c1cnn(-c2ccc(NC(=O)c3cn(CC(=O)N4C[C@@H]5C[C@H]4CN5)c4ccc(C)cc34)cc2)c1C
8.15	CCCC(=O)c1cnn(-c2ccc(NC(=O)c3cn(CCC(=O)O)c4ccc(C)cc34)cc2)c1C

pIC50	SMILES
7.72	CCCC(=O)c1cnn(-c2ccc(NC(=O)c3cn(CC(=O)N4CCN(CCF)CC4)c4ccc(C)cc34)cc2)c1C
7.33	CCCC(=O)c1cnn(-c2ccc(NC(=O)c3cn(CC(=O)N(C)C4CCN(C)C4)c4ccc(C)cc34)cc2)c1C (configuration not stated)
7.59	CCCC(=O)c1cnn(-c2ccc(NC(=O)c3cn(CC(=O)N4CCNCC4)c4ccc(C)cc34)cc2)c1C
7.82	CCCC(=O)c1cnn(-c2ccc(NC(=O)c3cn(CC(=O)N4C[C@@H]5C[C@@H](O)CN5C[C@@H]4C)c4ccc(C)cc34)cc2)c1C
7.18	CCCC(=O)c1cnn(-c2ccc(NC(=O)c3cn(CC(=O)N4CCN(CC(F)(F)F)CC4)c4ccc(C)cc34)cc2)c1C
7.34	CCCC(=O)c1cnn(-c2ccc(NC(=O)c3cn(CC(=O)N4CCCC(N)C4)c4ccc(C)cc34)cc2)c1C (configuration not stated)
7.03	CCCC(=O)c1cnn(-c2ccc(NC(=O)c3cn(CC(=O)N(C)CCNC)c4ccc(C)cc34)cc2)c1C
6.84	CC(=O)c1cnn(-c2ccc(NC(=O)c3cn(CC(=O)N4CCN(C)CC4)c4ccc(Cl)cc34)cc2)c1C
7.55	CCCC(=O)c1cnn(-c2ccc(NC(=O)c3cn(CC(=O)N4CC(C)N(C)C(C)C4)c4ccc(C)cc34)cc2)c1C (configuration not stated)
5.90	CCOC(=O)c1c(C)nn(-c2ccc(NC(=O)Nc3ccc(Cl)cc3)cc2)c1C
6.86	CCCC(=O)c1cnn(-c2ccc(NC(=O)c3cn(CC(=O)N4CCN(C)CC4)c4cc(Cl)c(C)cc34)cc2)c1C
7.36	CCCC(=O)c1cnn(-c2ccc(NC(=O)c3cn(CC(=O)N4CCN(C5CC5)CC4)c4ccc(C)cc34)cc2)c1C
7.92	CCCC(=O)c1cnn(-c2ccc(NC(=O)c3cn(CC(=O)N4CCN(Cc5ccc(F)cc5)CC4)c4ccc(C)cc34)cc2)c1C
7.00	CCCC(=O)c1cnn(-c2ccc(NC(=O)c3cn(CC(=O)N4CCCCC4CN4CCCC4)c4ccc(C)cc34)cc2)c1C (configuration not stated)
7.08	CCCC(=O)c1cnn(-c2ccc(NC(=O)c3cn(CC(=O)N(C)CC4CCCN(C)C4)c4ccc(C)cc34)cc2)c1C (configuration not stated)
7.54	CCCC(=O)c1cnn(-c2ccc(NC(=O)c3cn(CC(=O)N4CCN(CC5CC5)CC4)c4ccc(C)cc34)cc2)c1C
7.33	CCCC(=O)c1cnn(-c2ccc(NC(=O)n3cc(CCCC(=O)O)c4ccc(C)cc43)cc2)c1C
6.24	Cc1c(C(=O)CCC(F)(F)F)cnn1-c1ccc(NC(=O)c2cn(CC(=O)N3CCN(C)CC3)c3ccc(Cl)cc23)cc1
8.29	CCCC(=O)c1cnn(-c2ccc(NC(=O)c3cn(CC(=O)O)c4cc(C)c(C)cc34)cc2)c1C
7.06	CCCC(=O)c1cnn(-c2ccc(NC(=O)c3cn(CC(=O)NC(C)CN(C)C)c4ccc(C)cc34)cc2)c1C (configuration not stated)
7.48	CCCC(=O)c1cnn(-c2ccc(NC(=O)c3cn(CC(=O)N4CC5CN(C)CC5C4)c4ccc(C)cc34)cc2)c1C (configuration not stated)

pIC50	SMILES
7.10	CCOC(=O)c1c(C)nn(-c2ccc(NC(=O)Nc3ccccc3OCCCC(=O)O)cc2)c1C
6.86	CCCC(=O)c1cnn(-c2ccc(NC(=O)c3cn(CC(=O)NC4CCN(C)CC4)c4ccc(C)cc34)cc2)c1C
7.21	CCCC(=O)c1cnn(-c2ccc(NC(=O)c3cn(CC(=O)NCCn4ccnc4)c4ccc(C)cc34)cc2)c1C
7.77	CCCC(=O)c1cnn(-c2ccc(NC(=O)Nc3cc(C)ccc3OCCCC(=O)O)cc2)c1C
7.66	CCCC(=O)c1cnn(-c2ccc(NC(=O)c3cn(CC(=O)N4CCN(C)CC4)c4ccc(OC)cc34)cc2)c1C
7.15	CCCC(=O)c1cnn(-c2ccc(NC(=O)c3cn(CC(=O)N4CCC(N)CC4)c4ccc(C)cc34)cc2)c1C
6.57	CCCC(=O)c1cnn(-c2ccc(NC(=O)c3cn(CC(=O)O)c4ccc(C)c(C)c34)cc2)c1C
7.12	CCCC(=O)c1cnn(-c2ccc(NC(=O)c3cn(CC(=O)N4CCN(C)CC4)c4ccc(Cl)cc34)c(C(=O)O)c2)c1C
7.05	CCCC(=O)c1cnn(-c2ccc(NC(=O)c3cn(CC(=O)N4CC5CCN(C)C5C4)c4ccc(C)cc34)cc2)c1C (configuration not stated)
6.52	CCCC(=O)c1cnn(-c2ccc(N(C)C(=O)c3cn(CC(=O)O)c4ccc(C)cc34)cc2)c1C
7.08	CCCC(=O)c1cnn(-c2ccc(NC(=O)c3c(C)n(CC(=O)O)c4ccc(C)cc34)cc2)c1C
6.71	CCCC(=O)c1cnn(-c2ccc(NC(=O)c3cn(CC(=O)NCCN4CCCC4)c4ccc(C)cc34)cc2)c1C
6.32	CCCC(=O)c1cnn(-c2ccc(OC(=O)c3cn(CC(=O)N4CCN(C)CC4)c4ccc(Cl)cc34)cc2)c1C
6.25	CCCC(=O)c1cnn(-c2ccc3c(c2)OCCN3C(=O)c2cn(CC(=O)N3CCN(C)CC3)c3ccc(Cl)cc23)c1C
7.12	CCCC(=O)c1cnn(-c2ccc(NC(=O)c3cn(CC(=O)N4CCN(C)CC4)c4ccc(C#N)cc34)cc2)c1C
7.12	CCCC(=O)c1cnn(-c2ccc(NC(=O)c3cn(CC(=O)N4CCN5CCCC5C4)c4ccc(C)cc34)cc2)c1C (configuration not stated)
6.56	CCCC(=O)c1cnn(-c2cnc(NC(=O)c3cn(CC(=O)N4CCN(C)CC4)c4ccc(Cl)cc34)cn2)c1C
7.06	CCCC(=O)c1cnn(-c2ccc(NC(=O)c3cn(CC(=O)N4CCC(N(C)C)C4)c4ccc(C)cc34)cc2)c1C (configuration not stated)
7.03	CCCC(=O)c1cnn(-c2ccc(NC(=O)c3cn(CC(=O)N4CCC(NC)C4)c4ccc(C)cc34)cc2)c1C (configuration not stated)

SMILES	pIC50
CCCC(=O)c1cnn(-c2ccc(NC(=O)c3cn(CC(=O)N4CCNC(C)C4)c4ccc(C)cc34)cc2)c1C (configuration not stated)	7.34
CCCC(=O)c1cnn(-c2ccc(NC(=O)c3cn(CC(=O)OC)c4ccc(C)cc34)cc2)c1C	7.03
CCCC(=O)c1cnn(-c2ccc(NC(=O)c3cn(CC(=O)NC4CCCN(C)C4)c4ccc(C)cc34)cc2)c1C (configuration not stated)	7.15
CCCC(=O)c1cnn(-c2ccc(NC(=O)c3cn(CCCC(=O)O)c4ccc(C)cc34)cc2)c1C	7.62
CCCC(=O)c1cnn(-c2ccc(NC(=O)c3cn(CC(=O)N4CCN(C)CC4)c4ccc(F)cc34)cc2)c1C	6.85
CCC(=O)c1cnn(-c2ccc(NC(=O)c3cn(CC(=O)N4CCN(C)CC4)c4ccc(Cl)cc34)cc2)c1C	6.47

Reference: ChEMBL document CHEMBL3352233, “N-[6-(4-butanoyl-5-methyl-1H-pyrazol-1-yl)pyridazin-3-yl]-5-chloro-1-[2-(4-methylpiperazin-1-yl)-2-oxoethyl]-1H-indole-3-carboxamide (SAR216471), a novel intravenous and oral, reversible, and directly acting P2Y12 antagonist” (J Med Chem, 2014)
